“And” between values parts separate entries of the source, which are not always exact repeats. Equal entries are not always repeated.
Legend:
COX-2 = details: after a single dose of 120 mg; ref Dallob et al. [2003]; cited from earlier work
[1] = cited from earlier work
[2] = Secondary clinical parameters: pain scores, analgesic consumption, side effects; assay type: in vivo, human
plasma proteins = details: ref Agrawal et al. [2003b]; cited from earlier work
[3] = system: PGE2 production in tissue; assay: PGE2 concentrations in tissue exudate; assay type: in vivo, human
How it was run: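 Patients given oral 120 mg or placebo at 7.00 am on postoperative day 1 after non-cemented hip arthroplasty. Hip drain emptied 1 h before each scheduled time (0, 1, 3, 8, 12, 24 h), then exudate collected over 60 min. Exudate centrifuged, supernatant frozen at −30°C. PGE2 measured by enzyme immunoassay (LOQ 15 pg/mL). Times are collection-interval midpoints; changes expressed versus baseline.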

[4] = Pharmacokinetics of oral etoricoxib in plasma, CSF and tissue exudate; assay type: in vivo, human; details: for Tmax: t max
[5] = post-dose, monkeys; ref Riendeau et al. [2001]; cited from earlier work
[6] = at 200 mg; ref Brune and Hinz [2004]; Hinz et al. [2007]; cited from earlier work
[7] = patient R02, 50% of peak concentrations
[8] = patient R06, 50% of peak concentrations

Cc1ccc(-c2ncc(Cl)cc2-c2ccc(S(C)(=O)=O)cc2)cn1 [etoricoxib]
Ex vivo whole blood IC50 of COX-2 inhibition (COX-2): about 360 ng/mL
Time after administration within which etoricoxib interferes with surgical pain ([1]; patients, ref Clarke et al. [2009]): ≤ 2 h
Time after surgery before which etoricoxib was not analgesic ([1]; thyroid surgery, ref Smirnov et al. [2008]): ≥ 6 h
Perioperative side effects ([2]; 120 mg oral on postoperative day 1): no perioperative side effects related to the administration of etoricoxib
Postoperative pain and opioid consumption versus placebo ([2]; both groups received standard IT and parenteral pain medication, study not designed to detect differences): no meaningful differences
Bound to plasma proteins (plasma proteins): 92%
PGE2 concentration in tissue exudate, overall for all values (PGE2 Hip, n = 88) ([3]; 120 mg etoricoxib oral, day 1 post-surgery, n = 8, mean (SD)): 11.9 (10.2) ng/mL
PGE2 concentration in tissue exudate ([3]; 0.5 h after 120 mg oral, midpoint of collection interval, mean (SD)): 18.1 (8.8) ng/mL
PGE2 concentration in tissue exudate ([3]; 1.5 h after 120 mg oral, mean (SD)): 24.4 (10.5) ng/mL
PGE2 concentration in tissue exudate ([3]; 2.5 h after 120 mg oral, mean (SD)): 20.9 (16.1) ng/mL
PGE2 concentration in tissue exudate ([3]; 5.0 h after 120 mg oral, mean (SD)): 16.9 (13.6) ng/mL
PGE2 concentration in tissue exudate ([3]; 7.5 h after 120 mg oral, mean (SD)): 12.1 (9.3) ng/mL
PGE2 concentration in tissue exudate ([3]; 9.5 h after 120 mg oral, mean (SD)): 7.9 (6.0) ng/mL
PGE2 concentration in tissue exudate ([3]; 11.5 h after 120 mg oral, mean (SD)): 6.4 (5.1) ng/mL
PGE2 concentration in tissue exudate ([3]; 17.5 h after 120 mg oral, mean (SD)): 6.2 (6.2) ng/mL
PGE2 concentration in tissue exudate ([3]; 23.5 h after 120 mg oral, mean (SD)): 2.3 (0.7) ng/mL
Duration of the significant PGE2 difference to placebo ([3]; till the end of the observation period): 18 h
PGE2 concentration in tissue exudate ([3]; time point Pre (baseline), n = 8, mean (SD)): 7.7 (5.4) ng/mL
Time after medication at which the PGE2 difference to placebo became significant ([3]; tissue exudate samples, material produced about 2 h after medication): 5 h
CSF concentration ([4]; 1 h later than in plasma): > 29 ng/mL
CSF concentration at 1 h as part of the peak CSF concentration ([4]; 1 h post-dose): 34%
Etoricoxib in tissue exudate ([4]; 2.5 h): virtually no drug detected
Concentration in CSF as fraction of that in plasma at corresponding times ([4]; AUC0–24h and max. concentration ratios): 1/20
Cmax ([4]; CSF, n = 5, mean (± SD)): 68.4 (30.6) ng/mL
Time to plateau in plasma and CSF ([4]; both compartments): about 2 h
Plasma concentration ([4]; during the first hour after 120 mg oral): > 0.36 µg/mL
Cmax ([4]; human, CSF, oral, 120 mg, c max, n = 5, mean (± SD)): ~0.07 µg/mL
Tmax ([4]; human, CSF, oral, 120 mg, n = 5, median (range)): 8 h
AUC(0-t) ([4]; human, CSF, po, 120 mg, AUC0–24h, n = 5, 120 mg oral, mean (± SD)): 0.955 µg·h/mL
Kp at 8 h ([4]; human, CSF/plasma, oral, 120 mg, CSF/plasma conc. ratio at t max, n = 5, mean (± SD), at 8 h): 0.06
Kp ([4]; human, CSF/unbound plasma, oral, 120 mg, CSF/plasma ratio of the unbound fractions (CSF/Pu), at equilibrium (2–24 h), estimated): ~0.56
Cmax ([4]; human, plasma, oral, 120 mg, c max, plasma, n = 5 subgroup, mean (± SD)): 1.44 µg/mL
Cmax ([4]; human, plasma, oral, 120 mg, c max, n = 8 (all patients), mean (± SD)): 1.74 µg/mL
Tmax ([4]; human, plasma, oral, 120 mg, plasma, n = 5 subgroup, median (range)): 4 h
Tmax ([4]; human, plasma, oral, 120 mg, n = 8 (all patients), median (range)): 3 h
Individual CSF lag times with respect to (50%) peak plasma concentration ([4]; in all but one case): ≤ 2 h
Time to meaningful (COX-2 inhibitory) CSF concentrations ([4]; in nearly all patients): ≤ 2 h
Max. CSF/plasma conc. ratio ([4]; individual maximal concentration ratios, between 3 and 12 h, mean ± SD, n = 5): 7.3 (2.1) %
Time of peak CSF concentration ([4]; mean concentration-time curve, CSF): 8 h
Lag time plasma vs. CSF ([4]; mean of patients): 2 h
Lag time plasma vs. tissue exudate ([4]; mean of patients): 3.8 h
Lag time plasma vs. tissue exudate ([4]; median of patients, without correction for the delay of sampling): 4 h
CSF/plasma ratio AUC0–24h ([4]; n = 5, mean (range) of individual ratios): 4.4% and 4.4 (2–7) %
CSF/plasma conc. ratio at t max ([4]; n = 5, mean (± SD), at 8 h): 6.3 (2.0) %
t max for CSF/plasma conc. ratio ([4]; n = 5, median (range)): 8 (3–12) h
Lag time plasma vs. CSF ([4]; patient R01, 50% of peak concentrations): 1 h
Lag time plasma vs. tissue exudate ([4]; patient R01, with respect to 50% of peak concentrations): 4 h
Lag time plasma vs. CSF [4, 7]: 2 h
Lag time plasma vs. tissue exudate [4, 7]: 4 h
Lag time plasma vs. CSF ([4]; patient R05, in brackets: invalid data due to missing values): (2) h
Lag time plasma vs. CSF [4, 8]: 0 h
Lag time plasma vs. tissue exudate [4, 8]: 1.5 h
Lag time plasma vs. tissue exudate ([4]; patient R07, 50% of peak concentrations): 6.5 h
Lag time plasma vs. CSF ([4]; patient R07, in brackets: invalid data due to missing values): (3) h
Lag time plasma vs. CSF ([4]; patient R09, 50% of peak concentrations): 7 h
CSF peak concentration ([4]; patient R09, 8 h post-medication): 108 ng/mL
Median CSF lag time with respect to 50% of the peak concentration in plasma ([4]; patient R09 not included): 0.5 h
Range of CSF lag time with respect to 50% of the peak concentration in plasma ([4]; patient R09 not included): 0 to 2 h
Lag time plasma vs. tissue exudate ([4]; patient R10, 50% of peak concentrations): 3 h
Lag time plasma vs. CSF ([4]; patient R10, in brackets: invalid data due to missing values): (0) h
Lag time plasma vs. CSF ([4]; patient R12, 50% of peak concentrations): 0 h
Onset of antipyretic action [5]: about 2 h

Cc1ccc(-c2cc(C(F)(F)F)nn2-c2ccc(S(N)(=O)=O)cc2)cc1 [celecoxib]
Bioavailability [6]: 20–60%

Reference: PMC2807935 (Naunyn-Schmiedeberg's Archives of Pharmacology, 2010)
